The text below walks through data of ChEMBL document CHEMBL4699451, “Discovery of BIIB068: A Selective, Potent, Reversible Bruton's Tyrosine Kinase Inhibitor as an Orally Efficacious Agent for Autoimmune Diseases” (J Med Chem, 2020).

≈ marks a conversion by molar mass, not a printed value.

Tested on in one data set: not listed separately
Nature of the data set: Clearance in Sprague-Dawley rat at 1 mg/kg, iv relative to hepatic blood flow. The data set is classed as ADME, organism-based. As to conditions: in vivo.
In turn, `Cc1cc(-c2ccnc(Nc3cnn(C)c3)n2)ccc1CNC(=O)N1CCC(C(C)(C)C)C1` (stereo not drawn) yielded a CL of 4%.

Take `Cc1cc(-c2cc(N)ncn2)ccc1CNC(=O)c1cnc(C(C)(C)C)s1`: the CL was 6%.

Regarding `Cc1cc(-c2ncnc3[nH]ccc23)ccc1CNC(=O)c1cnc(C(C)(C)C)s1`, the CL was determined as 43%.

On to `Cc1cc(-c2ccnc(Nc3cnn(C)c3)n2)ccc1CNC(=O)c1nnc(C(C)(C)C)s1`, for which the CL is 18%.

Tested on in another data set: not listed separately
Nature of the data set: Protein binding in human plasma assessed as unbound fraction at 2 uM by rapid equilibrium dialysis method. Format: ADME, cell-free.
Conditions: not given
The method, boiled down: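 Unbound fraction in human plasma determined by rapid equilibrium dialysis at 2 µM compound.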
For orientation: fraction unbound means free concentration divided by total concentration. In the case of `Cc1cc(-c2ccnc(Nc3cnn(C)c3)n2)ccc1CNC(=O)N1CCC(C(C)(C)C)C1` (stereo not drawn), the fraction unbound at 2 µM was 0.002.

Take `Cc1cc(-c2cc(N)ncn2)ccc1CNC(=O)c1cnc(C(C)(C)C)s1`: the fraction unbound at 2 µM is 0.03.

As to `Cc1cc(-c2ncnc3[nH]ccc23)ccc1CNC(=O)c1cnc(C(C)(C)C)s1`, the fraction unbound at 2 µM is less than 0.01.

For the compound `Cc1cc(-c2ccnc(Nc3cnn(C)c3)n2)ccc1CNC(=O)c1nnc(C(C)(C)C)s1`, the fraction unbound at 2 µM came out at 0.007.

For the next data set, the target named is T1, Tyrosine-protein kinase BTK (Homo sapiens, UniProt Q06187). Kind of data set: Inhibition of BTK in human whole blood assessed as reduction in BTK phosphorylation measured after 30 mins by phosphotyrosine detection method. Format: tissue-based.
T1 sequence (Q06187 whole entry): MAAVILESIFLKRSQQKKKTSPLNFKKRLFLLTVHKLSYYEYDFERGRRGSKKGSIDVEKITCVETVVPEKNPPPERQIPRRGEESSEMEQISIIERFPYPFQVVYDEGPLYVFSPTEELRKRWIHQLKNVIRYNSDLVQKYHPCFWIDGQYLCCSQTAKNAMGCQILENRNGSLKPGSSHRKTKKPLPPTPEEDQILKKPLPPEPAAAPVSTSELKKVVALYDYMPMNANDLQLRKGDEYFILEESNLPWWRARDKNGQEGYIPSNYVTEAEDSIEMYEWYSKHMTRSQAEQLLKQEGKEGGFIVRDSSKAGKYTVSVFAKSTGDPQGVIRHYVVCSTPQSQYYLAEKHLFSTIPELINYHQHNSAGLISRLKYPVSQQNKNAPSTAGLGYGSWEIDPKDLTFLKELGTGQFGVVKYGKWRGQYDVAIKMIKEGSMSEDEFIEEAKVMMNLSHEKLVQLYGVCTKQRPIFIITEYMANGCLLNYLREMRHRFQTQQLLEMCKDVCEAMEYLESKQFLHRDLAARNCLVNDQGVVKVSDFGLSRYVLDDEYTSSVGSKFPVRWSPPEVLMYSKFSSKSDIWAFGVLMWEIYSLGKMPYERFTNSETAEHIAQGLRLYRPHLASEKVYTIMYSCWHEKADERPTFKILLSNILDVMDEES
Conditions: not given
A word on the IC50: it is the concentration needed to halve the response being measured. With `Cc1cc(-c2ccnc(Nc3ccncc3)n2)ccc1CNC(=O)c1cnc(C(C)(C)C)s1`, the IC50 came out at 5300 nM.

With `Cc1cc(-c2ccnc(Nc3cnn(C)c3)n2)ccc1CNC(=O)N1CCC(C(C)(C)C)C1` (stereo not drawn), the concentration for half-maximal inhibition (IC50) is 350 nM and the fIC50 is 0.7 nM.

Consider `Cc1cc(-c2ccnc(Nc3cnn(C)c3)n2)ccc1CNC(=O)c1nnc(C(C)(C)C)s1`, for which the IC50 came out at 1400 nM and the fIC50 was 9.8 nM.

Tested on in another data set: not listed separately
Kind of data set: Kinetic solubility of compound at pH 1.5 by shake flask method. The data set is classed as physicochemical. Conditions: buffer, read-out: Kinetic_solubility.
In the case of `Cc1cc(-c2ccnc(Nc3cnn(C)c3)n2)ccc1CNC(=O)N1CCC(C(C)(C)C)C1` (stereo not drawn), the solubility kinetic is less than 10 µg/mL.

With `Cc1cc(-c2ccnc(Nc3cnn(C)c3)n2)ccc1CNC(=O)c1nnc(C(C)(C)C)s1`, the solubility kinetic is more than 50 µg/mL.

A further data set addresses T1, Tyrosine-protein kinase BTK. Kind of data set: Inhibition of recombinant human full-length N-terminal His6-tagged BTK expressed in baculovirus infected Sf21 insect cells using fluorescein-labeled polyGAT peptide substrate measured after 30 mins by TR-FRET assay.
Conditions: not given
On the technique in general: In TR-FRET formats the signal depends on donor and acceptor labels being close together.
With `Cc1cc(-c2ccnc(Nc3ccncc3)n2)ccc1CNC(=O)c1cnc(C(C)(C)C)s1`, the IC50 was 0.4 nM.

In the case of `Cc1cc(-c2ccnc(Nc3cnn(C)c3)n2)ccc1CNC(=O)N1CCC(C(C)(C)C)C1` (stereo not drawn), the IC50 worked out at 0.2 nM.

`Cc1cc(-c2cc(N)ncn2)ccc1CNC(=O)c1cnc(C(C)(C)C)s1`: the IC50 turned out to be 9 nM.

As to `Cc1cc(-c2ncnc3[nH]ccc23)ccc1CNC(=O)c1cnc(C(C)(C)C)s1`, the IC50 amounted to 3 nM.

With `Cc1cc(-c2ccnc(Nc3cnn(C)c3)n2)ccc1CNC(=O)c1nnc(C(C)(C)C)s1`, the IC50 amounted to 2 nM.

Tested on in a further data set: not listed separately
Kind of data set: Clearance in human liver microsomes relative to hepatic blood flow. The data set is classed as ADME, Microsome. Conditions: read-out: CLH. (Liver microsomes are a subcellular fraction often used to study metabolism.)
For the compound `Cc1cc(-c2ccnc(Nc3cnn(C)c3)n2)ccc1CNC(=O)N1CCC(C(C)(C)C)C1` (stereo not drawn), the hepatic extraction ratio was determined as 0.19.

Take `Cc1cc(-c2cc(N)ncn2)ccc1CNC(=O)c1cnc(C(C)(C)C)s1`: the hepatic extraction ratio was determined as 0.53.

For `Cc1cc(-c2ncnc3[nH]ccc23)ccc1CNC(=O)c1cnc(C(C)(C)C)s1`, the hepatic extraction ratio turned out to be 0.64.

As for `Cc1cc(-c2ccnc(Nc3cnn(C)c3)n2)ccc1CNC(=O)c1nnc(C(C)(C)C)s1`, the hepatic extraction ratio was 0.03.

Tested on in a further data set: not listed separately
Kind of data set: Clearance in rat liver microsomes relative to hepatic blood flow. The data set is classed as ADME, Microsome. As to conditions: read-out: CLH.
As for `Cc1cc(-c2ccnc(Nc3cnn(C)c3)n2)ccc1CNC(=O)N1CCC(C(C)(C)C)C1` (stereo not drawn), the hepatic extraction ratio was found to be 0.01.

As for `Cc1cc(-c2cc(N)ncn2)ccc1CNC(=O)c1cnc(C(C)(C)C)s1`, the hepatic extraction ratio worked out at 0.72.

Take `Cc1cc(-c2ncnc3[nH]ccc23)ccc1CNC(=O)c1cnc(C(C)(C)C)s1`: the hepatic extraction ratio turned out to be 0.91.

As to `Cc1cc(-c2ccnc(Nc3cnn(C)c3)n2)ccc1CNC(=O)c1nnc(C(C)(C)C)s1`, the hepatic extraction ratio was determined as 0.01.

Tested on in a further data set: not listed separately
Nature of the data set: Lipophilicity, log D of compound by UV-HPLC method. The data set is classed as physicochemical.
Conditions: not given
What is called logD is lipophilicity at a set pH, counting ionised and neutral species. A low value points to lower lipophilicity. With `Cc1cc(-c2ccnc(Nc3ccncc3)n2)ccc1CNC(=O)c1cnc(C(C)(C)C)s1`, the logD came to 2.94.

`Cc1cc(-c2ccnc(Nc3cnn(C)c3)n2)ccc1CNC(=O)N1CCC(C(C)(C)C)C1` (stereo not drawn): the logD came out at 3.72.

On to `Cc1cc(-c2cc(N)ncn2)ccc1CNC(=O)c1cnc(C(C)(C)C)s1`, for which the logD was 3.87.

For `Cc1cc(-c2ncnc3[nH]ccc23)ccc1CNC(=O)c1cnc(C(C)(C)C)s1`, the logD was 4.35.

In turn, `Cc1cc(-c2ccnc(Nc3cnn(C)c3)n2)ccc1CNC(=O)c1nnc(C(C)(C)C)s1` had a logD of 3.01.

Tested on in a further data set: not listed separately
Nature of the data set: Kinetic solubility of compound at pH 6.8 by shake flask method. Conditions: buffer, read-out: Kinetic_solubility. Format: physicochemical.
`Cc1cc(-c2ccnc(Nc3ccncc3)n2)ccc1CNC(=O)c1cnc(C(C)(C)C)s1`: the solubility kinetic is less than 0.1 µg/mL.

On to `Cc1cc(-c2ccnc(Nc3cnn(C)c3)n2)ccc1CNC(=O)N1CCC(C(C)(C)C)C1` (stereo not drawn), for which the solubility kinetic is less than 10 µg/mL.

Regarding `Cc1cc(-c2cc(N)ncn2)ccc1CNC(=O)c1cnc(C(C)(C)C)s1`, the solubility kinetic is 6 µg/mL (≈ 15.7 µM).

For the compound `Cc1cc(-c2ncnc3[nH]ccc23)ccc1CNC(=O)c1cnc(C(C)(C)C)s1`, the solubility kinetic turned out to be 10 µg/mL (≈ 24.7 µM).

With `Cc1cc(-c2ccnc(Nc3cnn(C)c3)n2)ccc1CNC(=O)c1nnc(C(C)(C)C)s1`, the solubility kinetic was less than 10 µg/mL.
